# CHT PAM = CHT positive allosteric modulators, primary screen, cell-based, membrane potential dye, choline EC20. High affinity choline transporter 1 (Homo sapiens), Q9GZV3. CHT-expressing cells; active compounds read high; LV-AA mutant CHT in HEK293 cells. B-score at 10 µM. 310,000 tested, 0.49% active. AID 488977, 2010;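 active = initial fluorescence not abnormally high and integrated response B-score, plate-corrected, over 3 SD above library mean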
# TMEM16A act = TMEM16A chloride channel activators or potentiators, primary screen, cell-based, HTS; B-score at 10 µM; HEK293 TMEM16A/YFP-H148Q/I152L, iodide quench fluorescence; active compounds read low; AID 623877, 2012; 340,000 tested, 0.3% active;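 active = fluorescence-ratio B-score plate-corrected deviation score at least 3 library SD below zero, with starting fluorescence score within 5 deviations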;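 also: channel opened by trigger with iodide after compound preincubation; score built on the fluorescence ratio of max minus min over baseline; more negative score means more quench and so TMEM16A activation or potentiation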
# Target sequence (Q8BHY3 whole entry, looked up): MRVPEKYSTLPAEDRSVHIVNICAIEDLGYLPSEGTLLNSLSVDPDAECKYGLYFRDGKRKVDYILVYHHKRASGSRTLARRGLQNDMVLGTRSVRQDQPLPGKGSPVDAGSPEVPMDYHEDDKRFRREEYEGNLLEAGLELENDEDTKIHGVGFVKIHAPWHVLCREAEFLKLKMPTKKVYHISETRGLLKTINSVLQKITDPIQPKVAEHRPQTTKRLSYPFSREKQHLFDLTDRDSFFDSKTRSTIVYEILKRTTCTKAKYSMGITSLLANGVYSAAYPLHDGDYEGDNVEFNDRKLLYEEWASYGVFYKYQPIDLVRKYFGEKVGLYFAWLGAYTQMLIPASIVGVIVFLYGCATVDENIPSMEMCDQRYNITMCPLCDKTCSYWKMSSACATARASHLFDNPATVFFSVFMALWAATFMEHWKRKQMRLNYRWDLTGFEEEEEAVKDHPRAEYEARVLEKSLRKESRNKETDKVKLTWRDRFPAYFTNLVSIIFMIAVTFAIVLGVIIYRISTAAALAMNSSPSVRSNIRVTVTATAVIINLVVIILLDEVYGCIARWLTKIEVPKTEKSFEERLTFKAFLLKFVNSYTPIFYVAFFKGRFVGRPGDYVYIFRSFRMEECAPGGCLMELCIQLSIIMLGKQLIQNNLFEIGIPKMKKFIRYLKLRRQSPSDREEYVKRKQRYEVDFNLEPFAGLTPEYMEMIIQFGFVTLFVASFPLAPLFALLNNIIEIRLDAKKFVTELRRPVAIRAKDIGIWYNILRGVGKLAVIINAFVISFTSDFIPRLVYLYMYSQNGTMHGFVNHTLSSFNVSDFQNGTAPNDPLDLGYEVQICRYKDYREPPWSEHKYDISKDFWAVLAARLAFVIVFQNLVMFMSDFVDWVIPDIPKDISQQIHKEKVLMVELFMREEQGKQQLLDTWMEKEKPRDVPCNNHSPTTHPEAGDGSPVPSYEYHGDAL
# VIM-2 inhibitor = VIM-2 metallo-beta-lactamase inhibitors, primary screen, biochemical, epi-absorbance readout, Pseudomonas aeruginosa enzyme; purified VIM-2, nitrocefin hydrolysis, epi-absorbance fluorescence; inhibition, % at 5.6 µM; 290,000 tested, 0.89% active; AID 1527, 2009;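 active = inhibition above the mean of all tested compounds plus 3 SD, cutoff set per screening run, cut at about 7.5% in these data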;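 also: red hydrolysis product quenches plate fluorescence so inhibitors raise well fluorescence; 0% = enzyme with DMSO and 100% = DMSO without enzyme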
# IMP-1 inhibitor = IMP-1 metallo-beta-lactamase inhibitors, primary screen, biochemical, epi-absorbance readout, Pseudomonas aeruginosa enzyme | purified IMP-1, nitrocefin hydrolysis, epi-absorbance fluorescence | inhibition, % at 5.6 µM | 290,000 tested, 0.45% active | AID 1556, 2009;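 active = inhibition above the mean plus 3 SD of all compounds in the same screening run, cut at about 4.5% in these data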;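 also: 0% = IMP-1 with DMSO and 100% = DMSO wells lacking enzyme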
#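 Assay system: purified recombinant IMP-1 beta-lactamase. Input: IMP-1 0.2 nM before substrate addition. Buffer or medium: Zinc- and detergent-supplemented HEPES buffer, pH 7.1. Schedule: 25 °C, 15 min preincubation, 25 min reaction. Signal: Epi-absorbance fluorescence, 480 nm excitation, 530 nm emission. Evaluation: percent inhibition from optical density relative to buffer-blank wells.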
# CHT inh = inhibitors of human choline transporter CHT; CHT-expressing cells, membrane potential dye, choline response; active compounds read low; B-score at 10 µM; 310,000 tested, 0.86% active; AID 488975, 2010;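 active = B-score over 3 SD under the library average, and starting fluorescence ratio not unusually high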;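 also: choline stimulus applied at its EC90 after an EC20 pre-addition; B-score computed on integrated fluorescence ratio after choline addition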
# TMEM16A inh = TMEM16A chloride channel inhibitors, primary screen, cell-based, HTS; Anoctamin-1 (Mus musculus), Q8BHY3; HEK293 TMEM16A/YFP iodide influx fluorescence, ionomycin; normalized B-score (activity score, 25-100; higher = stronger inhibition) at 10 µM; 310,000 tested, 1.2% active; AID 588511, 2011;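 active = ratio plate-corrected score three or more library SD toward inhibition, starting fluorescence score within five deviations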;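 also: score derived from kinetic fluorescence span divided by baseline fluorescence per well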
# The depositor's hits bear a star; i = inactive; . = no result shown. Compounds with a hit are over-represented: about 3.4% of the library has one in this group of screens.
SMILES,CHT PAM,TMEM16A act,VIM-2 inhibitor,IMP-1 inhibitor,CHT inh,TMEM16A inh
Cc1cc2oc(=O)cc(-c3cc4ccccc4o3)c2cc1O,i,i,1,6.0*,i,i
Cc1cc(-n2c(C)cc(C(=O)CSc3nc4ccccc4c(=O)n3Cc3ccco3)c2C)no1,i,-9.1*,-5,-3,i,i
O=C(O)Cn1nc2c3c(cccc3c1=O)-c1ccccc1-2,i,i,7.8*,-4,i,i
Cc1ccnc(SCc2cc(=O)c(OC(=O)c3ccccc3)co2)n1,i,i,1,-1,i,i
Cc1cc(C)n(C(=O)/C(C#N)=N/Nc2cc(Cl)cc(Cl)c2)n1,i,i,-4,-5,i,100*
COc1ccc(CCNC(=O)c2cc3c(=O)n4ccccc4nc3n(Cc3ccco3)c2=N)cc1OC,i,i,8.1*,-3,i,i
CC1(C)Cc2c(cnn2-c2cccc(F)c2)C(NC(=O)C2CCOCC2)C1 (stereo unspecified),i,i,-2,-2,i,i
O=C1CC(c2cccc([N+](=O)[O-])c2)c2ccc3ccccc3c2N1 (stereo unspecified),i,i,-3,-2,i,25*
C/C(=N\NC(=S)NCc1ccccc1)c1ccc2c(c1)OCCO2,i,i,-4,-2,i,25*
COc1ccc(F)cc1COc1nc(C)nc2ccccc12,i,i,-1,-2,i,i
CCCc1nnc(NC(=O)C2CCN(C(=O)C3CC(=O)N(c4ccc(C)cc4)C3)CC2)s1 (stereo unspecified),i,i,0,-1,i,i
COc1ccc(CCCc2nnc(SCC(=O)NN)o2)c(C)c1,i,i,-1,-2,i,i
COCCN(Cc1ccccc1)C(=O)C1CCN(C(=O)Nc2ccccc2)CC1,.,i,.,.,.,.
COc1ccc(S(=O)(=O)N2CCOC2CNC(=O)C(=O)NCCCn2ccnc2)cc1OC (stereo unspecified),i,-15*,-5,-1,i,i
O=C(NC1CC1)C(=O)c1c(-c2ccccc2)[nH]c2ccccc12,i,-7.5*,-2,-1,i,i
Cc1ccccc1OCC(O)CN(CCO)Cc1ccccc1 (stereo unspecified),i,-38*,-2,-3,i,i
CC(=O)c1cccc(NC(=O)CN2CCc3cc4c(cc3C2)OCCCO4)c1,i,i,-2,-2,i,i
Cc1cc2nc(C)n(CCCNC(=O)Nc3cccc4ccccc34)c2cc1C,i,i,-4,-4,i,25*
CCn1cc([N+](=O)[O-])c(C(=O)Nc2ccn(Cc3ccccc3)n2)n1,i,i,12*,-3,i,i
O=C(c1ccc(-c2ccccc2)cc1)C1CCCN(C(=O)c2ccncc2)C1 (stereo unspecified),i,i,1,-1,i,i
CCCSCCCNC(=O)c1ccc(NC(=O)C2=CSCCO2)cc1,i,i,-4,-1,i,i
CCOc1ccccc1CNCCNC(=O)c1nonc1N,i,i,1,3,i,i
O=C(O)c1ccc(S(=O)(=O)c2ccc([N+](=O)[O-])cc2[N+](=O)[O-])cc1,i,i,-3,-1,i,i
CCc1ccc(Nc2cc(C)nc3nc(C)nn23)cc1,i,i,7,-5,i,i
CC(C)c1ccc(-c2c(C#N)c(N)nc(SCC(=O)N3CCCCCC3)c2C#N)cc1,i,.,-4,-5,i,i
COc1ccc(OC)c(CCNC(=O)Cn2sc3nc(C)cc(C)c3c2=O)c1,i,.,-4,-4,i,25*
CCOc1ccccc1NC(=O)CSc1nnc(CNC(=O)c2cc(OC)c(OC)c(OC)c2)o1,i,i,1,0,i,i
CCN(CC)c1ccc(-c2sc(Nc3ccccc3)n[n+]2-c2ccc(F)cc2)cc1,i,i,3,5.0*,i,i
Cc1ccc(NC(=O)COC(=O)C2(C)CC2(Cl)Cl)cc1S(=O)(=O)N1CCOCC1 (stereo unspecified),.,i,.,.,.,.
Clc1ccc2[nH]c3c(NCCCN4CCOCC4)ncnc3c2c1,i,i,9.9*,2,i,i

# Screening data: PubChem, several laboratories
